Tests used:
[1] = molecular target: Vascular endothelial growth factor receptor 2 (Homo sapiens, UniProt P35968); assay: Inhibition of N-terminal GST-tagged human VEGFR2 cytoplasmic domain (790-1356 end amino acid residue) expressed in baculovirus expression system preincubated for 30 to 120 mins followed by incubation with substrate and ATP for 30 mins by off-chip mobility shift assay
Method in brief: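 Recombinant VEGFR2 kinase preincubated with compound for 30 or 120 min at RT. Substrate plus ATP (75 µmol/L) added, 30 min at RT, then stopped with termination buffer and read by off-chip mobility shift. No-ATP wells set as 100% inhibition, DMSO wells as 0%. IC50 from Sigmoid-Emax nonlinear regression per experiment.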

[2] = molecular target: Fibroblast growth factor receptor 1 (Homo sapiens, UniProt P11362); assay: Inhibition of N-terminal GST-tagged human FGFR1 cytoplasmic domain (398-822 end amino acids residues) expressed in baculovirus expression system preincubated for 30 to 120 mins followed by incubation with substrate and ATP for 30 mins by off-chip mobility shift assay
Fibroblast growth factor receptor 1, sequence (P11362 whole entry, the tested form may be a part): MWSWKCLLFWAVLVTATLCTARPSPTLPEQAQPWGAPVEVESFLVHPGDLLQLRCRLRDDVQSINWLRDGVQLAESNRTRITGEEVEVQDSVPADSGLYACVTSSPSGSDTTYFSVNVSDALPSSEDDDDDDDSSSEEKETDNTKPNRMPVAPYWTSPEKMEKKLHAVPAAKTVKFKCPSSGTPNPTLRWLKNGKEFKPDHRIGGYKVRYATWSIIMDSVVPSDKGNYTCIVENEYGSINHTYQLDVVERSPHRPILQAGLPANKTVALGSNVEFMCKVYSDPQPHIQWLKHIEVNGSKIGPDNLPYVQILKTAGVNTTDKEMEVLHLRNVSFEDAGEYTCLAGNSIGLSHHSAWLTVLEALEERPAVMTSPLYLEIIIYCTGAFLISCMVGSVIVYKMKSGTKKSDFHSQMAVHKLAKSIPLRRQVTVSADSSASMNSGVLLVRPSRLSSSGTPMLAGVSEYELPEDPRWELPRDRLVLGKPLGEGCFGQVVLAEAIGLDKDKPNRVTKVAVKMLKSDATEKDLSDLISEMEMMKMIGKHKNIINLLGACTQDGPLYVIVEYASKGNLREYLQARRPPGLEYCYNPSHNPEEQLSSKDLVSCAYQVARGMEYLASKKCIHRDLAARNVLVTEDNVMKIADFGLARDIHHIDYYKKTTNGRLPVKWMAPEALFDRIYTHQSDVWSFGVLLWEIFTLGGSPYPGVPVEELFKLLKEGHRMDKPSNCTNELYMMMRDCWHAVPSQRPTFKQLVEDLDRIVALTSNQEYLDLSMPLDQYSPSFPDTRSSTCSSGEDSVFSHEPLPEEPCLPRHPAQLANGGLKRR

[3] = molecular target: Fibroblast growth factor receptor 2 (Homo sapiens, UniProt P21802); assay: Inhibition of N-terminal GST-tagged human FGFR2 cytoplasmic domain (399-821 end amino acids residues) expressed in baculovirus expression system preincubated for 30 to 120 mins followed by incubation with substrate and ATP for 30 mins by off-chip mobility shift assay
Fibroblast growth factor receptor 2, sequence (P21802 whole entry, the tested form may be a part): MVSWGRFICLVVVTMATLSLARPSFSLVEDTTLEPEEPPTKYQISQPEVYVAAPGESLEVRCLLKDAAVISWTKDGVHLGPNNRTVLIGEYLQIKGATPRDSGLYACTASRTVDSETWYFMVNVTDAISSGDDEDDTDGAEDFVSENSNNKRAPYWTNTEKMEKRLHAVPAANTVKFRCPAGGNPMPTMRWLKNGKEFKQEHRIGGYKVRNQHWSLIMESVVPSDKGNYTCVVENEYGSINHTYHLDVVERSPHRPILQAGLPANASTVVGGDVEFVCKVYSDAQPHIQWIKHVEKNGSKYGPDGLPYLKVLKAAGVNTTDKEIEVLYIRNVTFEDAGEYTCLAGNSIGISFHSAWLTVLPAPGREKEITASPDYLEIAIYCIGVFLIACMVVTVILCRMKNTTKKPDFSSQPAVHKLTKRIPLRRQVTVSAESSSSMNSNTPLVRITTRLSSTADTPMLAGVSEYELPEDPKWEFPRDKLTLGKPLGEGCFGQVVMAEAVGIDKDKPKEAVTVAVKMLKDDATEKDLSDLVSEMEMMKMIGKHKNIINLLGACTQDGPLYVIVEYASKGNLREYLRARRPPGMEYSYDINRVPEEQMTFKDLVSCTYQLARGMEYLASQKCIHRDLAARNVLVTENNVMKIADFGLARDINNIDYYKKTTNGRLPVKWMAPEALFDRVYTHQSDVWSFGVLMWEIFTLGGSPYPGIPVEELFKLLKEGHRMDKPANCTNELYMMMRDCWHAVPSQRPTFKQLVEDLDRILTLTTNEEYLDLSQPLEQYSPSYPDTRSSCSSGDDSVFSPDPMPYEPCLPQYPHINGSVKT

[4] = molecular target: Fibroblast growth factor receptor 4 (Homo sapiens, UniProt P22455); assay: Inhibition of N-terminal GST-tagged human FGFR4 cytoplasmic domain (460-802 end amino acids residues) expressed in baculovirus expression system preincubated for 30 to 120 mins followed by incubation with substrate and ATP for 30 mins by off-chip mobility shift assay
Fibroblast growth factor receptor 4, sequence (P22455 whole entry, the tested form may be a part): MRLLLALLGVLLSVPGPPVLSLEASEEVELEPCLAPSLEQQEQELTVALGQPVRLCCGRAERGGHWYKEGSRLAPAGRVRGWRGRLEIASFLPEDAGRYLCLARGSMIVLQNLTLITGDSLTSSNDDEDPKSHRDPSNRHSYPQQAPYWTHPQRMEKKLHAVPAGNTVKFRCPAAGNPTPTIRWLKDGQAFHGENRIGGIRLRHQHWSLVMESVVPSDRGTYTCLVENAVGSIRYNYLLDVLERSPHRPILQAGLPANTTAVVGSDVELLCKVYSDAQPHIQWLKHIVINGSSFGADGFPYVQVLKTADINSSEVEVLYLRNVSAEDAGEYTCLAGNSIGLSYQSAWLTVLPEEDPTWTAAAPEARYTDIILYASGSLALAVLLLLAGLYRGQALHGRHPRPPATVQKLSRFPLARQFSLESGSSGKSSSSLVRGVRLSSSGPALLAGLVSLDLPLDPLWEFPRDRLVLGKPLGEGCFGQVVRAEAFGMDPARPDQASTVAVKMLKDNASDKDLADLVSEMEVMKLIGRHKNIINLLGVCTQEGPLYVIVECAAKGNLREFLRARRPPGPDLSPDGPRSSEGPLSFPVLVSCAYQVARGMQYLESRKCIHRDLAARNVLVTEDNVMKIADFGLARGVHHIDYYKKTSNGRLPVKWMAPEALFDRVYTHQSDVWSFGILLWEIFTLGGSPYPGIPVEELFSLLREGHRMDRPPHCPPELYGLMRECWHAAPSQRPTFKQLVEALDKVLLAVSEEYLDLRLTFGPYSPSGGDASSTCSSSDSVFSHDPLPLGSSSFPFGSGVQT

[5] = Antiproliferative activity against human UM-UC-14 cells harboring FGFR3 S249C mutation assessed as inhibition of cell growth incubated for 5 days by CellTier-Glo luminescent assay; conditions: UMUC14, 120 h
[6] = molecular target: Fibroblast growth factor receptor 3 (Homo sapiens, UniProt P22607); assay: Inhibition of N-terminal GST-tagged human FGFR3 cytoplasmic domain (436-806 end amino acids residues) expressed in baculovirus expression system preincubated for 30 to 120 mins followed by incubation with substrate and ATP for 30 mins by off-chip mobility shift assay
Fibroblast growth factor receptor 3, sequence (P22607 whole entry, the tested form may be a part): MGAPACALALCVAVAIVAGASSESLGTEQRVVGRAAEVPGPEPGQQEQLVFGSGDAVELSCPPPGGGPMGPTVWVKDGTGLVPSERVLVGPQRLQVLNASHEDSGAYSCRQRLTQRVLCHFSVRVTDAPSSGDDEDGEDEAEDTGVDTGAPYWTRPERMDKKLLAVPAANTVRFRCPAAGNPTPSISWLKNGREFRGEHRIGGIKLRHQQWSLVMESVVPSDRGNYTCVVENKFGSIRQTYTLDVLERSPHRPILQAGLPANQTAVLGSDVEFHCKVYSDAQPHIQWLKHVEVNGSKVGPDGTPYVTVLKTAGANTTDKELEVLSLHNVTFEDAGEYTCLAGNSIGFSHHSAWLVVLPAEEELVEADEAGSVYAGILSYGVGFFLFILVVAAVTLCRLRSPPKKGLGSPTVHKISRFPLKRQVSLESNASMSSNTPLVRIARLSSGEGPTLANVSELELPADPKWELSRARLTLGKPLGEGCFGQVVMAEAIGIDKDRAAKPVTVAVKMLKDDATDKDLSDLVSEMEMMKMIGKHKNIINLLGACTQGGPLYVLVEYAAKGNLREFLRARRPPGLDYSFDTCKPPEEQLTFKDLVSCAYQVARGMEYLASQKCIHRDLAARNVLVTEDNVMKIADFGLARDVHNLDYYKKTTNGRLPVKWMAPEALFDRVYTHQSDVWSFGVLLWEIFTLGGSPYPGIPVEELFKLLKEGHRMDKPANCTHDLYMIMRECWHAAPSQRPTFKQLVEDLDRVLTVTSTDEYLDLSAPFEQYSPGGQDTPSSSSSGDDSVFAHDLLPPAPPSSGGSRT

Vascular endothelial growth factor receptor 2, sequence (P35968 whole entry, the tested form may be a part): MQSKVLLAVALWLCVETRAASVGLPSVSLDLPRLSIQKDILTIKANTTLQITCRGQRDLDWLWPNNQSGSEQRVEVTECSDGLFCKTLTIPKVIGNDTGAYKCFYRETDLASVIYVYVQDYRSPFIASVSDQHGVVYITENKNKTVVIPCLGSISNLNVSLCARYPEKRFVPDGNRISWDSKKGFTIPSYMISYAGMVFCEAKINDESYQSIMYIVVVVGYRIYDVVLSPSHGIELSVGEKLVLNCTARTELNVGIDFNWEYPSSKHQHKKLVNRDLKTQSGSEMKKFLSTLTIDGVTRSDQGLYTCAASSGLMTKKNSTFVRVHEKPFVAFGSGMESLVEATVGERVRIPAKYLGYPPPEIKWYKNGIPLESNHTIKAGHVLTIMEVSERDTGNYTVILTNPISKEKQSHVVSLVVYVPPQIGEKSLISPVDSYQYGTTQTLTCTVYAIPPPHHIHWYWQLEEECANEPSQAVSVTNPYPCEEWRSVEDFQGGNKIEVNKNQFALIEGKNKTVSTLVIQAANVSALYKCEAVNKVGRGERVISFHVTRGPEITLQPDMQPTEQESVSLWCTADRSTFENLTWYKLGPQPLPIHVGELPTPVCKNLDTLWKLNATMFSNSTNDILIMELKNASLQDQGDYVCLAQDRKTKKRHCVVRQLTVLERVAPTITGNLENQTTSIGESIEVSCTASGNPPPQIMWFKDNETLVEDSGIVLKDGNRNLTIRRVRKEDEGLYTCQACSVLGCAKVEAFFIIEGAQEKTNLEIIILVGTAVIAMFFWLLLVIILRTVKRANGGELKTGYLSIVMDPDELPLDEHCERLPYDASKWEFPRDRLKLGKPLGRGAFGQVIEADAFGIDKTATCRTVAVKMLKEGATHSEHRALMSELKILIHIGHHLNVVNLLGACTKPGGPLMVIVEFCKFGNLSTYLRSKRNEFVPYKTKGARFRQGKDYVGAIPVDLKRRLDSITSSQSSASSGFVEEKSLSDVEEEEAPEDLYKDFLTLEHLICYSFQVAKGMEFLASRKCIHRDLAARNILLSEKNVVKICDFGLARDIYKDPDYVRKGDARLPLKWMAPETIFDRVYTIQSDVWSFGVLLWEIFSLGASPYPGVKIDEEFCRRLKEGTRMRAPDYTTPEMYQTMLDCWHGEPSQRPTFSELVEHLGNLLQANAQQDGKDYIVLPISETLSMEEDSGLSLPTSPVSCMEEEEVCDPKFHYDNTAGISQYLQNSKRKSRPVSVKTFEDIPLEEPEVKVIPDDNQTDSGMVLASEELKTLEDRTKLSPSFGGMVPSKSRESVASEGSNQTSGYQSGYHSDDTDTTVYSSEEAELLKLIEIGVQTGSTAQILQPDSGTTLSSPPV

| Structure (SMILES) | IC50 [1] | other results |
| --- | --- | --- |
| CCNS(=O)(=O)c1ccccc1Nc1nc(Nc2ccc(N3CCC(N4CCN(C)CC4)CC3)c(OC)c2)ncc1-c1cc(OC)cc(OC)c1 | 38 nM | – |
| CCNS(=O)(=O)c1ccccc1Nc1ncnc(Nc2ccc(N3CCN(C)CC3)c(OCCOCCOC)c2)n1 | 550 nM | – |
| CCNS(=O)(=O)c1ccccc1Nc1ncnc(Nc2ccc(N3CCN(C)CC3)c(OCCN3CCOCC3)c2)n1 | 570 nM | – |
| CCNS(=O)(=O)c1ccccc1Nc1ncnc(Nc2ccc(N3CCN(C)CC3)c(OC)c2)n1 | 341 nM | – |
| CCNS(=O)(=O)c1ccccc1Nc1nc(Nc2ccc(N3CCC(N4CCN(C)CC4)CC3)c(OC)c2)ncc1NC(=O)c1nc(OC)cc(OC)n1 | 131 nM | – |
| CCNS(=O)(=O)c1ccccc1Nc1ncnc(Nc2ccc(N3CCN(C)CC3)c(OCCOC)c2)n1 | 310 nM | – |
| CCNS(=O)(=O)c1ccccc1Nc1ncnc(Nc2ccc(N3CCN(C)CC3)c(OCCN3CCN(C)CC3)c2)n1 | 341 nM | – |
| CCNS(=O)(=O)c1ccccc1Nc1nc(Nc2ccc(N3CCC(N4CCN(C)CC4)CC3)c(OC)c2)ncc1NC(=O)c1cc(C)cc(C)c1 | 554 nM | – |
| CCNS(=O)(=O)c1ccccc1Nc1ncnc(Nc2ccc(N3CCN(C)CC3)c(OCC(=O)OCC)c2)n1 | 316 nM | – |
| CCNS(=O)(=O)c1ccccc1Nc1nc(Nc2ccc(N3CCC(N4CCN(C)CC4)CC3)c(OC)c2)ncc1NC(=O)c1cc(OC)ccc1OC | 435 nM | – |
| CCNS(=O)(=O)c1ccccc1Nc1nc(Nc2ccc(N3CCC(N4CCN(C)CC4)CC3)c(OC)c2)ncc1CCc1cc(OC)cc(OC)c1 | 292 nM | – |
| CCNS(=O)(=O)c1ccccc1Nc1nc(Nc2ccc(N3CCC(N4CCN(C)CC4)CC3)c(OC)c2)ncc1NC(=O)c1cc(OC)cc(OC)c1 | > 1000 nM | IC50 [2]: 2.1 nM; IC50 [3]: 3.1 nM; IC50 [4]: 74 nM; IC50 [5]: 84 nM |
| CCNS(=O)(=O)c1ccccc1Nc1nc(Nc2ccc(N3CCC(N4CCN(C)CC4)CC3)c(OC)c2)ncc1NC(=O)c1cc(O)cc(O)c1 | 715 nM | – |
| CCNS(=O)(=O)c1ccccc1Nc1ncnc(Nc2ccc(N3CCN(C)CC3)c(OCCCN3CCOCC3)c2)n1 | 736 nM | – |
| CCNS(=O)(=O)c1ccccc1Nc1ncnc(Nc2ccc(N3CCC(N4CCN(C)CC4)CC3)c(OC)c2)n1 | 266 nM | – |
| CCNS(=O)(=O)c1ccccc1Nc1ncnc(Nc2ccc(N3CCN(C)CC3)c(OCC(=O)O)c2)n1 | 120 nM | – |
| CCNS(=O)(=O)c1ccccc1Nc1nc(Nc2ccc(N3CCC(N4CCN(C)CC4)CC3)c(OC)c2)ncc1NC(=O)c1cc(OC)nc(OC)n1 | 227 nM | – |
| CCNS(=O)(=O)c1ccccc1Nc1nc(Nc2ccc(N3CCC(N4CCN(C)CC4)CC3)c(OC)c2)ncc1Cc1cc(OC)cc(OC)c1 | > 1000 nM | IC50 [6]: > 1000 nM |
| CCNS(=O)(=O)c1ccccc1Nc1nc(Nc2ccc(N3CCC(N4CCN(C)CC4)CC3)c(OC)c2)ncc1NC(=O)c1cccc(OC)c1OC | 461 nM | – |
